test system: Rumex acetosa; test: Post-emergence herbicidal activity against Rumex acetosa assessed as growth inhibition at emulsified concentrate of 37.5 g/ai ha after 15 days by greenhouse test; assay type: functional

SMILES | inhibition (INH)
CCOC(=O)CCCSc1nc2cc(-n3nc(C(C)(C)C)oc3=O)c(F)cc2s1 | 50%

test system: Rumex acetosa; test: Post-emergence herbicidal activity against Rumex acetosa assessed as growth inhibition at emulsified concentrate of 75 g/ai ha after 15 days by greenhouse test; assay type: functional

SMILES | inhibition (INH)
CCOC(=O)CCCSc1nc2cc(-n3nc(C(C)(C)C)oc3=O)c(F)cc2s1 | 60%

test system: Amaranthus retroflexus; test: Post-emergence herbicidal activity against Amaranthus retroflexus assessed as growth inhibition at emulsified concentrate of 37.5 g/ai ha after 15 days by greenhouse test; assay type: functional
How it was run: (§1)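 Compounds were made up as 100 g/L emulsifiable concentrates in DMF with Tween-80, then diluted in water. About 20 seeds were sown 1-3 cm deep in pots and grown in a greenhouse at 15-30 °C and 50% relative humidity. Sprays were applied postemergence at the two-leaf stage. Untreated and DMF + Tween-80 solvent controls were included. Injury was scored visually 15 days after treatment, with three replicates per treatment.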

SMILES | inhibition (INH)
CCOC(=O)CCCSc1nc2cc(-n3nc(C(C)(C)C)oc3=O)c(F)cc2s1 | 60%

test system: Abutilon theophrasti; test: Post-emergence herbicidal activity against Abutilon theophrasti (velvetleaf) assessed as growth inhibition at emulsified concentrate of 37.5 g/ai ha after 15 days by greenhouse test; assay type: functional

SMILES | inhibition (INH)
CCOC(=O)CCCSc1nc2cc(-n3nc(C(C)(C)C)oc3=O)c(F)cc2s1 | 0%

test system: Brassica juncea; test: Post-emergence herbicidal activity against Brassica juncea assessed as growth inhibition at emulsified concentrate of 150 g/ai ha after 15 days by greenhouse test; assay type: functional
How it was run: (§2)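 About 20 seeds sown 1–3 cm deep, grown at 15–30 °C and 50% RH. Dicot seedlings sprayed postemergence at the two-leaf stage with a 100 g/L emulsifiable concentrate (DMF/Tween-80) diluted in water, 150 g ai/ha. Untreated and solvent controls included. Visual rating at 15 days, three replicates.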

SMILES | inhibition (INH)
CCOC(=O)CCCSc1nc2cc(-n3nc(C(C)(C)C)oc3=O)c(F)cc2s1 | 50%
CCOC(=O)CSc1nc2cc(-n3nc(C(C)(C)C)oc3=O)c(Br)cc2s1 | 0%
CC(C)OC(=O)CSc1nc2cc(-n3nc(C(C)(C)C)oc3=O)c(Br)cc2s1 | 0%

test system: Polygonum humifusum; test: Post-emergence herbicidal activity against Polygonum humifusum assessed as growth inhibition at emulsified concentrate of 150 g/ai ha after 15 days by greenhouse test; assay type: functional

SMILES | inhibition (INH)
CCOC(=O)CCCSc1nc2cc(-n3nc(C(C)(C)C)oc3=O)c(F)cc2s1 | 80%

test system: Cyperus iria; test: Post-emergence herbicidal activity against Cyperus iria assessed as growth inhibition at emulsified concentrate of 37.5 g/ai ha after 15 days by greenhouse test; assay type: functional

SMILES | inhibition (INH)
CCOC(=O)CCCSc1nc2cc(-n3nc(C(C)(C)C)oc3=O)c(F)cc2s1 | 60%

test system: Eclipta prostrata; test: Post-emergence herbicidal activity against Eclipta prostrata assessed as growth inhibition at emulsified concentrate of 75 g/ai ha after 15 days by greenhouse test; assay type: functional; how it was run: as §1

SMILES | inhibition (INH)
CCOC(=O)CCCSc1nc2cc(-n3nc(C(C)(C)C)oc3=O)c(F)cc2s1 | 60%

test system: Brassica juncea; test: Post-emergence herbicidal activity against Brassica juncea assessed as growth inhibition at emulsified concentrate of 37.5 g/ai ha after 15 days by greenhouse test; assay type: functional; how it was run: as §1

SMILES | inhibition (INH)
CCOC(=O)CCCSc1nc2cc(-n3nc(C(C)(C)C)oc3=O)c(F)cc2s1 | 50%

test system: Echinochloa crus-galli; test: Post-emergence herbicidal activity against Echinochloa crus-galli (barnyard grass) assessed as growth inhibition at emulsified concentrate of 150 g/ai ha after 15 days by greenhouse test; assay type: functional
How it was run: (§3)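 About 20 seeds sown 1–3 cm deep, grown at 15–30 °C and 50% RH. Monocot seedlings sprayed postemergence at the one-leaf stage with a 100 g/L emulsifiable concentrate (DMF/Tween-80) diluted in water, 150 g ai/ha. Untreated and solvent controls included. Visual rating at 15 days, three replicates.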

SMILES | inhibition (INH)
CCOC(=O)CCCSc1nc2cc(-n3nc(C(C)(C)C)oc3=O)c(F)cc2s1 | 0%
CCOC(=O)CSc1nc2cc(-n3nc(C(C)(C)C)oc3=O)c(Br)cc2s1 | 0%
CC(C)OC(=O)CSc1nc2cc(-n3nc(C(C)(C)C)oc3=O)c(Br)cc2s1 | 0%

test system: Cyperus iria; test: Post-emergence herbicidal activity against Cyperus iria assessed as growth inhibition at emulsified concentrate of 75 g/ai ha after 15 days by greenhouse test; assay type: functional

SMILES | inhibition (INH)
CCOC(=O)CCCSc1nc2cc(-n3nc(C(C)(C)C)oc3=O)c(F)cc2s1 | 60%

test system: Cyperus iria; test: Post-emergence herbicidal activity against Cyperus iria assessed as growth inhibition at emulsified concentrate of 150 g/ai ha after 15 days by greenhouse test; assay type: functional

SMILES | inhibition (INH)
CCOC(=O)CCCSc1nc2cc(-n3nc(C(C)(C)C)oc3=O)c(F)cc2s1 | 70%

test system: Eclipta prostrata; test: Post-emergence herbicidal activity against Eclipta prostrata assessed as growth inhibition at emulsified concentrate of 37.5 g/ai ha after 15 days by greenhouse test; assay type: functional; how it was run: as §1

SMILES | inhibition (INH)
CCOC(=O)CCCSc1nc2cc(-n3nc(C(C)(C)C)oc3=O)c(F)cc2s1 | 50%

test system: Polygonum humifusum; test: Post-emergence herbicidal activity against Polygonum humifusum assessed as growth inhibition at emulsified concentrate of 37.5 g/ai ha after 15 days by greenhouse test; assay type: functional

SMILES | inhibition (INH)
CCOC(=O)CCCSc1nc2cc(-n3nc(C(C)(C)C)oc3=O)c(F)cc2s1 | 50%

test system: Polygonum humifusum; test: Post-emergence herbicidal activity against Polygonum humifusum assessed as growth inhibition at emulsified concentrate of 75 g/ai ha after 15 days by greenhouse test; assay type: functional

SMILES | inhibition (INH)
CCOC(=O)CCCSc1nc2cc(-n3nc(C(C)(C)C)oc3=O)c(F)cc2s1 | 80%

test system: Brassica juncea; test: Post-emergence herbicidal activity against Brassica juncea assessed as growth inhibition at emulsified concentrate of 75 g/ai ha after 15 days by greenhouse test; assay type: functional; how it was run: as §1

SMILES | inhibition (INH)
CCOC(=O)CCCSc1nc2cc(-n3nc(C(C)(C)C)oc3=O)c(F)cc2s1 | 50%

test system: Poa annua; test: Post-emergence herbicidal activity against Poa annua assessed as growth inhibition at emulsified concentrate of 150 g/ai ha after 15 days by greenhouse test; assay type: functional; how it was run: as §3

SMILES | inhibition (INH)
CCOC(=O)CCCSc1nc2cc(-n3nc(C(C)(C)C)oc3=O)c(F)cc2s1 | 0%
CCOC(=O)CSc1nc2cc(-n3nc(C(C)(C)C)oc3=O)c(Br)cc2s1 | 0%
CC(C)OC(=O)CSc1nc2cc(-n3nc(C(C)(C)C)oc3=O)c(Br)cc2s1 | 0%

test system: Eclipta prostrata; test: Post-emergence herbicidal activity against Eclipta prostrata assessed as growth inhibition at emulsified concentrate of 150 g/ai ha after 15 days by greenhouse test; assay type: functional; how it was run: as §2

SMILES | inhibition (INH)
CCOC(=O)CCCSc1nc2cc(-n3nc(C(C)(C)C)oc3=O)c(F)cc2s1 | 70%
CCOC(=O)CSc1nc2cc(-n3nc(C(C)(C)C)oc3=O)c(Br)cc2s1 | 0%
CC(C)OC(=O)CSc1nc2cc(-n3nc(C(C)(C)C)oc3=O)c(Br)cc2s1 | 0%

test system: Abutilon theophrasti; test: Post-emergence herbicidal activity against Abutilon theophrasti (velvetleaf) assessed as growth inhibition at emulsified concentrate of 150 g/ai ha after 15 days by greenhouse test; assay type: functional

SMILES | inhibition (INH)
CCOC(=O)CCCSc1nc2cc(-n3nc(C(C)(C)C)oc3=O)c(F)cc2s1 | 50%

test system: Digitaria sanguinalis; test: Post-emergence herbicidal activity against Digitaria sanguinalis (hairy crabgrass) assessed as growth inhibition at emulsified concentrate of 150 g/ai ha after 15 days by greenhouse test; assay type: functional; how it was run: as §3

SMILES | inhibition (INH)
CCOC(=O)CCCSc1nc2cc(-n3nc(C(C)(C)C)oc3=O)c(F)cc2s1 | 0%
CCOC(=O)CSc1nc2cc(-n3nc(C(C)(C)C)oc3=O)c(Br)cc2s1 | 0%
CC(C)OC(=O)CSc1nc2cc(-n3nc(C(C)(C)C)oc3=O)c(Br)cc2s1 | 0%

test system: Amaranthus retroflexus; test: Post-emergence herbicidal activity against Amaranthus retroflexus assessed as growth inhibition at emulsified concentrate of 150 g/ai ha after 15 days by greenhouse test; assay type: functional; how it was run: as §2

SMILES | inhibition (INH)
CCOC(=O)CCCSc1nc2cc(-n3nc(C(C)(C)C)oc3=O)c(F)cc2s1 | 90%
CCOC(=O)CSc1nc2cc(-n3nc(C(C)(C)C)oc3=O)c(Br)cc2s1 | 75%
CC(C)OC(=O)CSc1nc2cc(-n3nc(C(C)(C)C)oc3=O)c(Br)cc2s1 | 75%

test system: Abutilon theophrasti; test: Post-emergence herbicidal activity against Abutilon theophrasti (velvetleaf) assessed as growth inhibition at emulsified concentrate of 75 g/ai ha after 15 days by greenhouse test; assay type: functional

SMILES | inhibition (INH)
CCOC(=O)CCCSc1nc2cc(-n3nc(C(C)(C)C)oc3=O)c(F)cc2s1 | 0%

molecular target: T1, Protoporphyrinogen oxidase (Homo sapiens, UniProt P50336); test: Inhibition of Homo sapiens (human) recombinant protoporphyrinogen oxidase expressed in Escherichia coli JM109 assessed as oxidation of protoporphyrinogen IX substrate by fluorescence assay
T1 sequence (P50336 whole entry): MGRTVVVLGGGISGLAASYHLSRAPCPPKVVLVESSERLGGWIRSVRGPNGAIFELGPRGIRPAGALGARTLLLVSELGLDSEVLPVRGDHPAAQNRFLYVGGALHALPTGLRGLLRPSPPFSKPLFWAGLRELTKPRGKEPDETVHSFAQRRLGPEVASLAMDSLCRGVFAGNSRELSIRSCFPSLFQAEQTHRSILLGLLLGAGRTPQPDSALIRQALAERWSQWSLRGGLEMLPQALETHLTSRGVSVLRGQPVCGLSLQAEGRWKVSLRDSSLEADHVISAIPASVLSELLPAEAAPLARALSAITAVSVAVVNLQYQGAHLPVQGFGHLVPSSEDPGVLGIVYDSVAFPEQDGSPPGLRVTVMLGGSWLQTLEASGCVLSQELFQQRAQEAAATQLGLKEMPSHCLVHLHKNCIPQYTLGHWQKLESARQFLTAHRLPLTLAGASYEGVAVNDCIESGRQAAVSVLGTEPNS

SMILES | Ki
CCOC(=O)CCCSc1nc2cc(-n3nc(C(C)(C)C)oc3=O)c(F)cc2s1 | 0.7 µM
CCOC(=O)CSc1nc2cc(-n3nc(C(C)(C)C)oc3=O)c(Br)cc2s1 | 6.96 µM
CC(C)OC(=O)CSc1nc2cc(-n3nc(C(C)(C)C)oc3=O)c(Br)cc2s1 | 5.97 µM

test system: Rumex acetosa; test: Post-emergence herbicidal activity against Rumex acetosa assessed as growth inhibition at emulsified concentrate of 150 g/ai ha after 15 days by greenhouse test; assay type: functional

SMILES | inhibition (INH)
CCOC(=O)CCCSc1nc2cc(-n3nc(C(C)(C)C)oc3=O)c(F)cc2s1 | 70%

test system: Amaranthus retroflexus; test: Post-emergence herbicidal activity against Amaranthus retroflexus assessed as growth inhibition at emulsified concentrate of 75 g/ai ha after 15 days by greenhouse test; assay type: functional; how it was run: as §1

SMILES | inhibition (INH)
CCOC(=O)CCCSc1nc2cc(-n3nc(C(C)(C)C)oc3=O)c(F)cc2s1 | 80%

— ChEMBL document CHEMBL3045650, “Design, synthesis, and 3D-QSAR analysis of novel 1,3,4-oxadiazol-2(3H)-ones as protoporphyrinogen oxidase inhibitors” (J Agric Food Chem, 2010)
